High-throughput results (PubChem BioAssay)
RGS4 pot: potentiators or activators of RGS4 | HEK293 M3R/inducible RGS4, carbachol calcium flux Fluo4; stronger effect = lower value | B-score at 10 µM | 310,000 tested, 0.92% active | AID 463111;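 active means B-score of the integrated calcium signal more than 4 SD below the library mean, with starting fluorescence not abnormally high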;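 further: negative B-score means reduced calcium response which marks RGS4 activation or potentiation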
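System: HEK293 FlpIn-TREx cells, stable M3R, doxycycline-inducible RGS4. Timing: overnight RGS4 induction, 30 min dye load 37 °C, 20 min compound RT. Also added: carbachol, ECmax concentration. Measured by: Fluo4 fluorescence kinetic imaging of calcium. Evaluation: integrated calcium ratio converted to B score.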
MrgX1 antagonist: human MrgX1 receptor antagonism, primary screen. Q96LB2. MRGX1-HEK293 calcium flux, Fluo-4, BAM8-22 antagonism; stronger effect = lower value. B-score at 10 µM. 310,000 tested, 1.3% active. AID 588676;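 active means calcium-response B-score plate-corrected more than 3 library SD below zero, starting fluorescence within 5 deviations, no agonist response on first addition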;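 further: peak minus trough fluorescence over baseline after final BAM8-22 challenge near maximal dose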
Target sequence (Q96LB2 whole entry, looked up): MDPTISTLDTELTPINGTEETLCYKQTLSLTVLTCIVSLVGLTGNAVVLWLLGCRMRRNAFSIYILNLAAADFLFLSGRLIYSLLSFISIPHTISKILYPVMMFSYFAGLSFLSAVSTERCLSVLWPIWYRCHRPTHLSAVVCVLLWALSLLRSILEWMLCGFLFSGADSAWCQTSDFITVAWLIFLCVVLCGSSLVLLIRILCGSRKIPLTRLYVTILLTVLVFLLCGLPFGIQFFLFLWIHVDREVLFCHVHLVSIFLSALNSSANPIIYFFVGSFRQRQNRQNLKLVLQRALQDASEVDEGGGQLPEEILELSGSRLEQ
MrgX1 allo act: human MrgX1 positive allosteric modulation, primary screen | Q96LB2 | MrgX1-HEK293, Fluo-4 calcium flux, FDSS; stronger effect = higher value | B-score at 10 µM | 310,000 tested, 0.63% active;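 active means plate-corrected calcium response at least 3 library SD above typical, normal starting fluorescence, not activating the receptor alone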;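 further: compound read alongside a low EC10 to EC30 dose of BAM8-22 agonist; peak minus trough fluorescence over baseline measured at the second addition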
RGS4 inh: human RGS4 inhibition. P49798. HEK293 M3R/RGS4 inducible, Fluo-4 calcium flux; stronger effect = higher value; triggered by carbachol at its EC20. B-score at 10 µM. 310,000 tested, 0.45% active. AID 463165;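 active means B-score, a plate-corrected calcium signal, over three deviations above library mean, with baseline fluorescence within five deviations of library mean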;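 further: RGS4 expression induced by doxycycline in cells with stable M3 receptor; B-score is computed from the integrated fluorescence ratio over baseline after carbachol; higher B-score means a larger calcium signal and so more RGS4 inhibition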
Target sequence (P49798 whole entry, looked up): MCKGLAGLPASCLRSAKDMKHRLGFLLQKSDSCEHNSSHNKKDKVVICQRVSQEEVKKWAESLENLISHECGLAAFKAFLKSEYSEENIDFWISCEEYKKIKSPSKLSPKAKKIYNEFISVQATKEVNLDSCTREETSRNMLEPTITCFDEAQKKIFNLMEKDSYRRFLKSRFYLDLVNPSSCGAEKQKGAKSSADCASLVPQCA
MrgX1 agonist: human MrgX1 receptor agonism, primary screen; B-score at 10 µM; 310,000 tested, 0.44% active; Q96LB2; MrgX1-HEK293 cells, Fluo-4 calcium fluorescence, agonist mode; stronger effect = higher value; AID 588627;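 active means calcium response B-score plate-corrected fluorescence ratio at least 3 library SD, with starting fluorescence B-score inside 5 SD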
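Material: MrgX1-expressing HEK293 cells / Dosing: compound as first of three additions / Incubation: overnight seeding, then 1 h dark dye loading / Signal: Fluo-4 NW calcium fluorescence / Evaluation: B-scored fluorescence response ratio / Benchmarks: positive and negative control wells on each plate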
RGS4 block valid: validation of RGS4 inhibitors; shares compounds with RGS4 inh; HEK293 M3R/RGS4, carbachol calcium Fluo-4 fluorescence; carbachol added at its EC20; 0 = buffer wells, 100 = carbachol control; calcium response, % at 10 µM; 1,700 tested, 65% active; AID 492999;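 active means duplicate-averaged calcium response above the buffer-only control mean plus 5 SD of those controls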;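 further: integrated fluorescence ratio F max minus min over baseline F0; higher response in RGS4-induced cells means RGS4 inhibition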
M3R Ca ctr: checks RGS4 inhibitor effects in non-induced HEK293 M3R cells; activity (percent), % at 10 µM; 1,900 tested, 20% active; shares compounds with RGS4 inh; carbachol calcium Fluo-4; submaximal (EC20) carbachol stimulus; buffer wells 0%, carbachol control wells 100%; call rule not given here;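 further: RGS4 induction absent so cells express M3R without RGS4; higher means more calcium signal and flags a non-specific hit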
M3R basal Ca ctr: second counter-screen for RGS4 inhibitors: non-induced cells without carbachol. AID 493001. HEK293 M3R/RGS4 non-induced, Fluo-4 calcium, no carbachol; normalised: buffer wells 0%, carbachol wells 100%. 1,900 tested, 22% active. calcium response (agonist-mode artifact), % at 10 µM. shares compounds with RGS4 inh;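 active means duplicate-averaged calcium rise in uninduced cells above buffer wells' mean plus 5 SD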
* = called active by the depositor. In the library only some 3.5% were active in any assay of this set; here they are far more common.

Results for CCOc1cc(/C=C2\C(=O)ON=C2c2ccccc2)ccc1OC ?
RGS4 pot: inactive; MrgX1 antagonist: inactive; MrgX1 allo act: inactive; RGS4 inh: 24.9*; MrgX1 agonist: inactive; RGS4 block valid: 31.5%*; M3R Ca ctr: inactive; M3R basal Ca ctr: 49.5%*

Results for CCc1ccc(S(=O)(=O)Nc2ccc(O)c3c(=O)cc(-c4ccccc4Cl)oc23)cc1 ?
RGS4 pot: inactive; MrgX1 antagonist: inactive; MrgX1 allo act: inactive; RGS4 inh: inactive; MrgX1 agonist: inactive

What do the screens show for `CCCc1nc2c(s1)CCc1onc(-c3ccc(Cl)cc3)c1-2`?
RGS4 pot: inactive; MrgX1 antagonist: inactive; MrgX1 allo act: inactive; RGS4 inh: inactive; MrgX1 agonist: inactive

Results for CCc1ccc(CNC(=O)c2cc3c(C)nc4ccccc4c3o2)cc1 ?
RGS4 pot: inactive; MrgX1 antagonist: inactive; MrgX1 allo act: inactive; RGS4 inh: inactive; MrgX1 agonist: inactive

What do the screens show for `c1ccc(CNc2ccccn2)cc1`?
RGS4 pot: inactive; MrgX1 antagonist: inactive; MrgX1 allo act: inactive; RGS4 inh: inactive; MrgX1 agonist: inactive

Results for COc1ccc(NC(=O)CN(c2ccccc2F)S(=O)(=O)c2ccc(C)cc2)cc1 ?
RGS4 pot: inactive; MrgX1 antagonist: inactive; MrgX1 allo act: inactive; RGS4 inh: inactive; MrgX1 agonist: inactive

Results for COc1cc(/C=C2/S/C(=N/S(=O)(=O)c3ccccc3)NC2=O)c([N+](=O)[O-])cc1OC ?
RGS4 pot: inactive; MrgX1 antagonist: inactive; MrgX1 allo act: inactive; RGS4 inh: 5.88*; MrgX1 agonist: inactive; RGS4 block valid: 37.5%*; M3R Ca ctr: 50.0%*; M3R basal Ca ctr: inactive

What do the screens show for `O=c1[nH]c2cc3c(cc2cc1CN(Cc1cccs1)Cc1nnnn1Cc1ccco1)OCCO3`?
RGS4 pot: inactive; MrgX1 antagonist: inactive; MrgX1 allo act: inactive; RGS4 inh: 6.95*; MrgX1 agonist: inactive; RGS4 block valid: inactive; M3R Ca ctr: inactive; M3R basal Ca ctr: inactive

Results for CCN(CC)C(=O)C(=O)N/N=C/c1ccc(F)cc1 ?
RGS4 pot: inactive; MrgX1 antagonist: inactive; MrgX1 allo act: inactive; RGS4 inh: inactive; MrgX1 agonist: inactive

Results for O=C(/C=C/c1ccc([N+](=O)[O-])cc1)c1ccco1 ?
RGS4 pot: inactive; MrgX1 antagonist: inactive; MrgX1 allo act: inactive; RGS4 inh: 11.3*; MrgX1 agonist: inactive; RGS4 block valid: 12.0%*; M3R Ca ctr: inactive; M3R basal Ca ctr: inactive

What do the screens show for `Oc1ccc(Nc2nc(-c3ccc4ccccc4c3)cs2)cc1`?
RGS4 pot: inactive; MrgX1 antagonist: inactive; MrgX1 allo act: inactive; RGS4 inh: 40.7*; MrgX1 agonist: inactive; RGS4 block valid: 84.5%*; M3R Ca ctr: 88.5%*; M3R basal Ca ctr: inactive

Results for COCc1nnc(NC(=O)CCc2ccccc2)s1 ?
RGS4 pot: inactive; MrgX1 antagonist: inactive; MrgX1 allo act: inactive; RGS4 inh: inactive; MrgX1 agonist: inactive; M3R Ca ctr: inactive; M3R basal Ca ctr: inactive

How did Cc1c(Cl)ccc2c(C(=O)O)cc(-c3ccccc3)nc12 do in these assays?
RGS4 pot: inactive; MrgX1 antagonist: inactive; MrgX1 allo act: inactive; RGS4 inh: 5.77*; MrgX1 agonist: inactive; RGS4 block valid: 22.0%*; M3R Ca ctr: 39.5%*; M3R basal Ca ctr: inactive

What do the screens show for `Cn1ncc2c(N3CCN(c4ccc(Cl)c(Cl)c4)CC3)ncnc21`?
RGS4 pot: inactive; MrgX1 antagonist: inactive; MrgX1 allo act: inactive; RGS4 inh: 5.7*; MrgX1 agonist: inactive; RGS4 block valid: 9.5%*; M3R Ca ctr: inactive; M3R basal Ca ctr: inactive

Results for CN(C)CCC(=O)c1cccc(Br)c1 ?
RGS4 pot: inactive; MrgX1 antagonist: inactive; MrgX1 allo act: inactive; RGS4 inh: 6.79*; MrgX1 agonist: inactive; RGS4 block valid: inactive; M3R Ca ctr: inactive; M3R basal Ca ctr: 28.5%*

What do the screens show for `COc1cccc(/C=C2/C(=O)NN(c3ccccc3)C2=O)c1`?
RGS4 pot: inactive; MrgX1 antagonist: inactive; MrgX1 allo act: inactive; RGS4 inh: 7.47*; MrgX1 agonist: inactive; RGS4 block valid: inactive; M3R Ca ctr: inactive; M3R basal Ca ctr: 8.0%*

What do the screens show for `O=C(Cn1ccc2ccccc2c1=O)NCC(=O)Nc1ccc(F)cc1F`?
RGS4 pot: inactive; MrgX1 antagonist: inactive; MrgX1 allo act: inactive; RGS4 inh: inactive; MrgX1 agonist: inactive

How did COc1ccc(C(=O)/C=C/c2ccc(O)cc2)c(O)c1CC=C(C)C do in these assays?
RGS4 pot: inactive; MrgX1 antagonist: inactive; MrgX1 allo act: inactive; RGS4 inh: 6.36*; MrgX1 agonist: inactive; RGS4 block valid: 19.0%*; M3R Ca ctr: inactive; M3R basal Ca ctr: inactive

Results for COC(=O)CSc1[nH]c2cc(C)ccc2c1[N+](=O)[O-] ?
RGS4 pot: inactive; MrgX1 antagonist: inactive; MrgX1 allo act: inactive; RGS4 inh: 16.4*; MrgX1 agonist: inactive; RGS4 block valid: 44.0%*; M3R Ca ctr: inactive; M3R basal Ca ctr: inactive

How did CCCn1c(C(C)Nc2nc(-c3cccc(Br)c3)cs2)nc2ccccc21 (stereo not given) do in these assays?
RGS4 pot: inactive; MrgX1 antagonist: inactive; MrgX1 allo act: inactive; RGS4 inh: inactive; MrgX1 agonist: inactive; M3R Ca ctr: inactive; M3R basal Ca ctr: inactive

What do the screens show for `CCOc1cc(CNCc2cccs2)ccc1OCC(=O)NC(C)(C)C`?
RGS4 pot: inactive; MrgX1 antagonist: inactive; MrgX1 allo act: inactive; RGS4 inh: inactive; MrgX1 agonist: inactive

What do the screens show for `COc1ccc(OC)c(S(=O)(=O)N2CCC(C(=O)N3CCCC3)CC2)c1`?
RGS4 pot: inactive; MrgX1 antagonist: inactive; MrgX1 allo act: inactive; RGS4 inh: inactive; MrgX1 agonist: inactive

How did O=C(/C=C/c1cccnc1)c1cccc(O)c1 do in these assays?
RGS4 pot: inactive; MrgX1 antagonist: inactive; MrgX1 allo act: inactive; RGS4 inh: 12.1*; MrgX1 agonist: inactive; RGS4 block valid: 37.0%*; M3R Ca ctr: inactive; M3R basal Ca ctr: inactive
